The source of these data is ChEMBL document CHEMBL4190388, “Discovery and Optimization of Indolyl-Containing 4-Hydroxy-2-Pyridone Type II DNA Topoisomerase Inhibitors Active against Multidrug Resistant Gram-negative Bacteria” (J Med Chem, 2018).

Data set [1] in a line: Fraction unbound in mouse plasma at 1 uM by equilibrium dialysis method. The format is ADME, cell-free. (In general: In equilibrium dialysis free small molecules cross a membrane that holds back macromolecules.)
For data set [2], the system named is Mus musculus. Put plainly: AUC (0 to 24 hrs) in CD1 mouse plasma at 3 mg/kg, iv by LC-MS/MS analysis. The class given is ADME, organism-based. Also on record: time < 24 hr, dose 3 mg/kg, route intravenous. The following applies: in vivo. Summed up:
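CD-1 mice given a single 3 mg/kg iv dose (n = 3) in 3% DMSO/saline; plasma exposure measured.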

For data set [3], the system named is Mus musculus. In words: Antibacterial activity against Escherichia coli infected in cyclophosphamide treated neutropenic CD1 mouse septicemia model assessed as mouse survival at 3 mg/kg, iv dosed at 1 hr post infection followed by redosing at 5 hrs post infection measured at 96 hrs post infection relative to control. The class given is functional. The method in brief: (§1)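 Female CD-1 mice were made neutropenic with cyclophosphamide ip, 150 mg/kg on day −4 and 100 mg/kg on day −1. […] Compound was given iv in 3% DMSO/saline at 1 and 5 h postinfection, n = 6 per group. Percent survival was scored at 96 h postinfection.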

The subject of data set [4] is Mus musculus. Put plainly: Antibacterial activity against Escherichia coli infected in cyclophosphamide treated neutropenic CD1 mouse septicemia model assessed as mouse survival at 1.5 mg/kg, iv dosed at 1 hr post infection followed by redosing at 5 hrs post infection measured at 96 hrs post infection relative to control. The class given is functional. Summed up: as §1

In data set [5] the test system is Escherichia coli. Put plainly: Antibacterial activity against fluoroquinolone resistant Escherichia coli SKM18 by CLSI M100-S17 protocol based method. The format is functional.
The subject of data set [6] is Escherichia coli. In words: Antibacterial activity against wild type Escherichia coli ATCC 25922 by CLSI M100-S17 protocol based method. The format is functional.
In data set [7] the test system is Escherichia coli. In words: Antibacterial activity against quinolone resistance Escherichia coli isolate ELZ4251 harboring gyrA/parC mutant by CLSI M100-S17 protocol based method. The format is functional.
Data set [8] has as its system Acinetobacter baumannii. Put plainly: Antibacterial activity against wild type Acinetobacter baumannii ATCC BAA-747 by CLSI M100-S17 protocol based method. The class given is functional.
For data set [9], the system named is Acinetobacter baumannii. In words: Antibacterial activity against fluoroquinolone resistant Acinetobacter baumannii isolate MMX2240 by CLSI M100-S17 protocol based method. The format is functional.
The test system of data set [10] is Klebsiella pneumoniae. In words: Antibacterial activity against wild type Klebsiella pneumoniae ATCC 35657 by CLSI M100-S17 protocol based method. The format is functional.
The subject of data set [11] is Escherichia coli. Put plainly: Antibacterial activity against wild type Escherichia coli ATCC 25922 in presence of HSA by CLSI M100-S17 protocol based method. The format is functional.
Data set [12] concerns Escherichia coli. In words: Bactericidal activity against wild type Escherichia coli ATCC 25922 assessed as reduction of bacterial load after 24 hrs by time kill assay. The format is functional, organism-based.
Data set [13] relates to Acinetobacter baumannii. Put plainly: Bactericidal activity against wild type Acinetobacter baumannii ATCC BAA-747 assessed as reduction of bacterial load after 24 hrs by time kill assay. The format is functional, organism-based.
Data set [14] has as its system Escherichia coli. Put plainly: Bactericidal activity against wild type Escherichia coli ATCC 25922 assessed as reduction of bacterial load at 0.25 to 8 times MIC after 2 hrs by time kill assay. The format is functional.
Data set [15] concerns Acinetobacter baumannii. Put plainly: Bactericidal activity against wild type Acinetobacter baumannii ATCC BAA-747 assessed as reduction of bacterial load at 0.25 to 4 times MIC after 2 hrs by time kill assay. The format is functional.
For data set [16], the system named is Escherichia coli. Put plainly: Antibacterial activity against Escherichia coli SKM11 by CLSI M100-S17 protocol based method. The format is functional.
In data set [17] the test system is Escherichia coli. Put plainly: Antibacterial activity against wild type Escherichia coli 1609 by CLSI M100-S17 protocol based method. The format is functional.
Data set [18] addresses DNA gyrase subunit A (Escherichia coli K-12, UniProt P0AES4). Put plainly: Inhibition of His tagged Escherichia coli ATCC 25922 DNA gyrase A SD-LY mutant expressed in Escherichia coli BL21 (DE3) pLysS cells assessed as reduction in enzyme-mediated supercoiling of relaxed plasmid DNA pNO1 after 30 mins in presence of biotinylated TFO1 by fluorescence assay.
Data set [19] can be described thus: Inhibition of His tagged Escherichia coli ATCC 25922 DNA gyrase A expressed in Escherichia coli BL21 (DE3) pLysS cells assessed as reduction in enzyme-mediated supercoiling of relaxed plasmid DNA pNO1 after 30 mins in presence of biotinylated TFO1 by fluorescence assay.
Data set [20] is described as follows: Inhibition of Escherichia coli DNA topoisomerase 4 assessed as reduction in decatenation activity using kinetoplast concatenated DNA as substrate after 30 mins by picogreen dye based fluorescence assay.
In data set [21] the test system is Escherichia coli. Put plainly: Antibacterial activity against Escherichia coli infected in cyclophosphamide treated neutropenic CD1 mouse septicemia model assessed as mouse survival at 20 mg/kg, iv dosed at 1 hr post infection followed by redosing at 5 hrs post infection measured at 96 hrs post infection relative to control. The class given is functional. The method in brief: as §1

Data set [22] deals with Escherichia coli. In words: Antibacterial activity against quinolone resistant Escherichia coli by broth microdilution method. The following applies: Escherichia coli. The format is functional. The method in brief: (§2)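 MICs were determined by CLSI broth methods, except that organisms were grown in brain–heart–infusion medium. The panel comprised wild-type and resistant E. coli and A. baumannii strains, including 12 strains whose details are given by reference.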

Data set [23] deals with Escherichia coli. Put plainly: Antibacterial activity against wild type Escherichia coli by broth microdilution method. The format is functional. The method in brief:
as §2
A general note: In broth dilution the organism is exposed to a series of concentrations in liquid medium.

Data set [24] has as its system Escherichia coli. Put plainly: Antibacterial activity against beta-lactam resistant Escherichia coli by broth microdilution method. The format is functional. The following applies: Escherichia coli. The method in brief: as §2
Data set [25] has as its system Escherichia coli. In words: Antibacterial activity against aminoglycoside resistant Escherichia coli by broth microdilution method. The format is functional. To be noted: Escherichia coli. The method in brief: as §2
In data set [26] the test system is Escherichia coli. In words: Antibacterial activity against multidrug resistant Escherichia coli by broth microdilution method. The class given is functional. To be noted: Escherichia coli. Summed up:
as §2

In data set [27] the test system is Acinetobacter baumannii. In words: Antibacterial activity against wild type Acinetobacter baumannii by broth microdilution method. The format is functional. Summed up: as §2
Data set [28] has as its system Acinetobacter baumannii. In words: Antibacterial activity against aminoglycoside resistant Acinetobacter baumannii by broth microdilution method. The format is functional. To be noted: Acinetobacter baumannii. Summed up: as §2
In data set [29] the test system is Acinetobacter baumannii. In words: Antibacterial activity against quinolone resistant Acinetobacter baumannii by broth microdilution method. The class given is functional. To be noted: Acinetobacter baumannii. Summed up: as §2
Data set [30] deals with Acinetobacter baumannii. Put plainly: Antibacterial activity against beta-lactam resistant Acinetobacter baumannii by broth microdilution method. The format is functional. To be noted: Acinetobacter baumannii. Summed up:
as §2

The test system of data set [31] is Acinetobacter baumannii. In words: Antibacterial activity against carbapenem resistant Acinetobacter baumannii by broth microdilution method. To be noted: Acinetobacter baumannii. The format is functional. The method in brief:
as §2

Data set [32] concerns Acinetobacter baumannii. In words: Antibacterial activity against multidrug resistant Acinetobacter baumannii by broth microdilution method. The class given is functional. The following applies: Acinetobacter baumannii. The method in brief:
as §2

≈ marks a conversion by molar mass, not a printed value.

Chain of DNA gyrase subunit A (P0AES4 2-875 limits assumed): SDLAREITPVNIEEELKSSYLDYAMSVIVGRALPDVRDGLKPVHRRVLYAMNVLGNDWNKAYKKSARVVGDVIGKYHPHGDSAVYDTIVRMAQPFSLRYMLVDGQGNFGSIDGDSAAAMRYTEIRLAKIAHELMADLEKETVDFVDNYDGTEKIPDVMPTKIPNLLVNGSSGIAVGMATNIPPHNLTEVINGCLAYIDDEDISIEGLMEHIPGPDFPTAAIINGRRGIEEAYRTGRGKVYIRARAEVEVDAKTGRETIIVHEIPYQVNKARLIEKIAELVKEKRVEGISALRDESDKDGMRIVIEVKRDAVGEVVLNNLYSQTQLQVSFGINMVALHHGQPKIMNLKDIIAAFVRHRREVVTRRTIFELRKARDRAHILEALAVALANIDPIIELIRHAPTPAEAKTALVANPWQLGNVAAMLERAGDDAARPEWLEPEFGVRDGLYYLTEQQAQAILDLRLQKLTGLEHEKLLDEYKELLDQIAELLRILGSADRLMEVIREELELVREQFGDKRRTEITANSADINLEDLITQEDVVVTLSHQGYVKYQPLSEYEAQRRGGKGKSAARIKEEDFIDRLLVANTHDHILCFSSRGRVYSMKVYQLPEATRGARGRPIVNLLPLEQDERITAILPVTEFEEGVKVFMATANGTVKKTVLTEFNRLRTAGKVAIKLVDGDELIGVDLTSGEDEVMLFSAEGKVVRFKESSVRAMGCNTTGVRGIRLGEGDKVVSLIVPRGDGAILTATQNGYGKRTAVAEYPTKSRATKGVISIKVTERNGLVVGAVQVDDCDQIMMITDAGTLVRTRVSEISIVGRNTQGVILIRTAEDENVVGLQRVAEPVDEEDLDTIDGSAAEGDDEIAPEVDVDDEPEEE

In data set [1], `COc1c(N2C[C@@H]3CCCN[C@@H]3C2)c(F)cc2c(=O)c(C(=O)O)cn(C3CC3)c12` [MOXIFLOXACIN] gave a Fu of 0.8. This compound also came in with an AUC in data set [2] of 640 ng·h/mL. In addition, the survival at 3 mg/kg in data set [3] is 100%. Further, the survival at 1.5 mg/kg in data set [4] is 83%.
`CCc1c(-c2ccc3c(c2)cc(CN2CCC2)n3C)[nH]c(=O)c(C(=O)O)c1O`: the minimal inhibitory concentration (MIC) in data set [5] is 1.6 µg/mL (≈ 4.19 µM); in data set [6] it was 0.39 µg/mL (≈ 1.02 µM); in [7], 1.6 µg/mL (≈ 4.19 µM); in data set [8], 0.39 µg/mL (≈ 1.02 µM); in [9] it was 6.3 µg/mL (≈ 16.5 µM); in data set [10], 0.78 µg/mL (≈ 2.04 µM). For the same compound, in data set [11], the minimum inhibitory concentration (MIC) stood at 1.6 µg/mL. Further, the Activity entry in data set [12] was “Dose-dependent effect”; in data set [13], “Dose-dependent effect”; in data set [14] it was 3 log10CFU; in data set [15], 2 log10CFU.
Regarding `CCNCc1cc2cc3c(cc2n1C)CCCc1c-3[nH]c(=O)c(C(=O)O)c1O`, the MIC was 0.39 µg/mL (≈ 1.02 µM) in data set [5]; 0.39 µg/mL (≈ 1.02 µM) in data set [6]; 1.6 µg/mL (≈ 4.19 µM) in [7]; 0.78 µg/mL (≈ 2.04 µM) in data set [8]; 1.6 µg/mL (≈ 4.19 µM) in data set [9]; 0.78 µg/mL (≈ 2.04 µM) in [10]. Moreover, the MIC in [11] is 6.3 µg/mL; in [16] it was 1.6 µg/mL (≈ 4.19 µM); in [17], 1.6 µg/mL (≈ 4.19 µM); in data set [22] (read-out: MIC) it was 0.25 to 1 µg/mL (≈ 0.655 to 2.62 µM); in [24] (read-out: MIC) it was 0.25 to 1 µg/mL (≈ 0.655 to 2.62 µM); in data set [25] (read-out: MIC), 0.25 to 1 µg/mL (≈ 0.655 to 2.62 µM). The MIC in data set [26] (read-out: MIC) is 0.25 to 1 µg/mL (≈ 0.655 to 2.62 µM); in data set [28] (read-out: MIC), 0.25 to 32 µg/mL (≈ 0.655 to 83.9 µM); in data set [29] (read-out: MIC), 0.25 to 32 µg/mL (≈ 0.655 to 83.9 µM); in data set [30] (read-out: MIC) it was 0.25 to 32 µg/mL (≈ 0.655 to 83.9 µM); in data set [31] (read-out: MIC) it was 0.25 to 32 µg/mL (≈ 0.655 to 83.9 µM); in data set [32] (read-out: MIC), 0.25 to 32 µg/mL (≈ 0.655 to 83.9 µM). Moreover, the IC50 in data set [18] was 760 nM; in data set [19] it was 56 to 100 nM; in data set [20], 2900 nM. The Fu in data set [1] amounted to 0.17. The survival at 20 mg/kg in data set [21] came to 83%. In addition, the MIC50 in data set [22] was 1 µg/mL (≈ 2.62 µM); in data set [23] it was 1 µg/mL (≈ 2.62 µM); in data set [24], 1 µg/mL (≈ 2.62 µM); in data set [25], 1 µg/mL (≈ 2.62 µM); in data set [26], 1 µg/mL (≈ 2.62 µM); in [27] it was 2 µg/mL (≈ 5.24 µM). For the same compound, the MIC50 in [28], in [29], in data set [30], in data set [31] and in [32] was 2 µg/mL (≈ 5.24 µM) each time. Also, the MIC90 stood at 1 µg/mL (≈ 2.62 µM) in data set [22]; 1 µg/mL (≈ 2.62 µM) in [23]; 1 µg/mL (≈ 2.62 µM) in data set [24]; 1 µg/mL (≈ 2.62 µM) in data set [25]; 1 µg/mL (≈ 2.62 µM) in data set [26]; 16 µg/mL (≈ 41.9 µM) in data set [27]. Also, the MIC90 in data set [28], in data set [29], in data set [30], in data set [31] and in data set [32] was 16 µg/mL (≈ 41.9 µM) in each case.

By AUC is commonly meant concentration integrated over time. A lower AUC goes with less exposure. By MIC is commonly meant the lowest concentration found to suppress growth. The term IC50 denotes the concentration that inhibits the measured activity by half. For orientation: MIC50 means an inhibitory concentration at the 50% level, which refers to growth in some studies and to a panel of isolates in others. High values mean weaker potency, low ones greater potency. As usually defined, the MIC90 is an inhibitory concentration at the 90% level, which refers to growth in some studies and to a panel of isolates in others. Low readings indicate greater potency, high ones weaker potency.
